Like-named read-outs stand apart in the source and are kept apart here.

One series relates to Oct1+/+ and Oct1-/- mice. Kind of series: Toxicity study of oxaliplatin in Oct1+/+ and Oct1-/- mice. As to conditions: 6 mg/kg i.p. once daily for 5 days. It is filed as in vivo, mouse.
Series [1] is described as follows: Tissue accumulation of platinum in Oct1+/+ and Oct1-/- mice. It is filed as in vivo, mouse. As to conditions: 1 h after 8 mg/kg i.v. In outline: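 Male FVB Oct1+/+ and Oct1-/- mice (8 weeks) were given 8 mg/kg in saline i.v. by tail vein and killed 1 h later. Liver, kidney, heart, lung, brain, intestine, spleen and muscle were snap-frozen. Total Pt was measured by ICP-MS in 10–30 mg tissue and reported as nmol/g tissue; plasma was reported in μM.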

Series [2] deals with primary mouse hepatocytes. It is filed as in vitro ADME. As to conditions: 30 min exposure.

For `O=C1[O][Pt]2([NH][C@@H]3CCCC[C@H]3[NH]2)[O]C1=O` [oxaliplatin, Oxaliplatin, reference compound], the “relative body weight loss” value in the series on Oct1+/+ and Oct1-/- mice (Oct1+/+ mice) worked out at 15.1%; with Oct1+/+ and Oct1-/- mice (Oct1-/- mice), 6.8%. The liver histopathology examination result in the series on Oct1+/+ and Oct1-/- mice (either Oct1+/+ or Oct1-/- mice) was “no clear sign of liver damage”. Also, the plasma concentration came out at 5.96 ± 0.54 µM in series [1] (Oct1+/+ mice) and 6.69 ± 0.62 µM in series [1] (Oct1-/- mice). The entries for the “hepatocellular uptake rate, wild-type as fold of Oct1-/-” value in series [2] (1 μM) and in series [2] (5 μM) were 1.8 fold and 1.4 fold, respectively. The hepatocellular uptake rate is 0.855 ± 0.184 pmol/mg protein/hr in series [2] (hepatocytes from Oct1-/- mice, 1 μM); 3.97 ± 0.500 pmol/mg protein/hr in series [2] (hepatocytes from Oct1-/- mice, 5 μM); 1.54 ± 0.300 pmol/mg protein/hr in series [2] (hepatocytes from Oct1 wild-type mice, 1 μM); 5.55 ± 0.384 pmol/mg protein/hr in series [2] (hepatocytes from Oct1 wild-type mice, 5 μM).

The values above are taken from paper PMC3040319 (Pharmaceutical Research, 2010).
